Experimental findings from ChEMBL document CHEMBL3271979, “Inhibition of solid tumors by nitrosoureas. 1. Lewis lung carcinoma” (1977) are described below.

For orientation: ILS means how much longer treated animals lived than controls.

Activity calls are given as the source filed them. No cut-off for these calls is given here.

The subject of test [1] is Mus musculus. Description: Antitumor activity against mouse advanced Lewis lung carcinoma allografted in BDF1 mouse assessed as disease cure at 9 mg/kg, ip administered as single dose on 7th day post-tumor implantation measured for 80 days post-drug treatment. Format: functional, organism-based. Set-up: dose 9 mg/kg. The gist of the method: (§1)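 BDF1 mice (C57Blk/6 × DBA/2) implanted sc by trocar with Lewis lung tumor fragments of about 40 mg, taken only from bacteriologically sterile donor tumors. Mice bearing tumors of about 400 mg (day 6-7) were selected. Each received a single ip dose on day 7, at or below the LD10 in normal mice. Groups were of 10 mice. Tumor weight was taken from calipers as w = ab²/2, measured at least twice weekly. Matched non-tumor mice served as toxicity controls.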

The test system of test [2] is Mus musculus. Description: Antitumor activity against mouse advanced Lewis lung carcinoma allografted in BDF1 mouse assessed as complete regression of established tumor at 9 mg/kg, ip administered as single dose on 7th day post-tumor implantation. Set-up: dose 9 mg/kg. Format: functional, organism-based. The gist of the method:
as §1

Test [3] in a line: Antitumor activity against mouse advanced Lewis lung carcinoma allografted in BDF1 mouse assessed as increase in host life span at 9 mg/kg, ip administered as single dose on 7th day post-tumor implantation. Format: functional. The following applies: route intraperitoneal. The method in brief: (§2)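 BDF1 mice (C57Blk/6 × DBA/2) implanted sc by trocar with about 40 mg Lewis lung tumor fragments from bacteriologically sterile donors. Advanced-disease groups held tumors of about 400 mg by day 6-7, sized by caliper (w = ab²/2). Single ip injection on day 7, in water or saline vehicle, at or below the LD10 in normal mice. Tumors measured at least twice weekly.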

The subject of test [4] is Mus musculus. Kind of test: Antitumor activity against mouse advanced Lewis lung carcinoma allografted in BDF1 mouse assessed as complete regression of established tumor at 41 mg/kg, ip administered as single dose on 7th day post-tumor implantation. Format: functional, organism-based. Set-up: dose 41 mg/kg. The method in brief: as §1
For test [5], the system named is Mus musculus. Kind of test: Antitumor activity against mouse advanced Lewis lung carcinoma allografted in BDF1 mouse assessed as disease cure at 41 mg/kg, ip administered as single dose on 7th day post-tumor implantation measured for 80 days post-drug treatment. Set-up: dose 41 mg/kg. Format: functional, organism-based. The gist of the method:
as §1

Test [6] in a line: Antitumor activity against mouse advanced Lewis lung carcinoma allografted in BDF1 mouse assessed as increase in host life span at 27 mg/kg, ip administered as single dose on 7th day post-tumor implantation. The following applies: route intraperitoneal. The format is functional. The gist of the method:
as §2

The nature of test [7]: Antitumor activity against mouse advanced Lewis lung carcinoma allografted in BDF1 mouse assessed as increase in host life span at 41 mg/kg, ip administered as single dose on 7th day post-tumor implantation. The format is functional. Conditions: route intraperitoneal. The method in brief: as §2
Test [8] is described as follows: Antitumor activity against mouse advanced Lewis lung carcinoma allografted in ip dosed BDF1 mouse assessed as increase in host lifespan administered as single dose on day 6 or 7 post-tumor implantation. Format: functional. The gist of the method: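 Advanced Lewis lung model: about 40 mg fragments implanted sc by trocar into BDF1 mice, and mice with tumors of about 400 mg (day 6-7) selected. Tumor weight from calipers, w = ab²/2. Agent given as one ip dose in distilled water or physiological saline. Nontumor-bearing mice received matching doses as toxicity controls.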

Test [9] deals with Mus musculus. Description: Antitumor activity against mouse advanced Lewis lung carcinoma allografted in ip dosed BDF1 mouse assessed as complete regression of established tumor administered as single dose on day 6 or 7 post-tumor implantation. The format is functional, organism-based. The gist of the method:
as §1

For test [10], the system named is Mus musculus. Description: Antitumor activity against mouse advanced Lewis lung carcinoma allografted in BDF1 mouse assessed as disease cure at 27 mg/kg, ip administered as single dose on 7th day post-tumor implantation measured for 80 days post-drug treatment. The format is functional, organism-based. Set-up: dose 27 mg/kg. The gist of the method:
as §1

Test [11] has as its system Mus musculus. Kind of test: Antitumor activity against mouse advanced Lewis lung carcinoma allografted in ip dosed BDF1 mouse assessed as disease cure administered as single dose on day 6 or 7 post-tumor implantation. Format: functional, organism-based. The method in brief: as §1
In test [12] the test system is Mus musculus. Description: Antitumor activity against mouse advanced Lewis lung carcinoma allografted in BDF1 mouse assessed as complete regression of established tumor at 27 mg/kg, ip administered as single dose on 7th day post-tumor implantation. The format is functional, organism-based. Set-up: dose 27 mg/kg. The method in brief:
as §1

The test system of test [13] is Mus musculus. Description: Antitumor activity against mouse advanced Lewis lung carcinoma allografted in BDF1 mouse assessed as disease cure at 40 mg/kg, ip administered as single dose on 7th day post-tumor implantation measured for 80 days post-drug treatment. Set-up: dose 40 mg/kg. Format: functional, organism-based. The method in brief: as §2
Test [14] can be described thus: Antitumor activity against mouse advanced Lewis lung carcinoma allografted in BDF1 mouse assessed as increase in host life span at 50 mg/kg, ip administered as single dose on 7th day post-tumor implantation. Format: functional. The following applies: route intraperitoneal. The method in brief: as §2
Test [15] in a line: Antitumor activity against mouse advanced Lewis lung carcinoma allografted in BDF1 mouse assessed as increase in host life span at 40 mg/kg, ip administered as single dose on 7th day post-tumor implantation. The format is functional. The following applies: route intraperitoneal. The gist of the method: as §2
Test [16] deals with Mus musculus. Kind of test: Antitumor activity against mouse advanced Lewis lung carcinoma allografted in BDF1 mouse assessed as disease cure at 50 mg/kg, ip administered as single dose on 7th day post-tumor implantation measured for 80 days post-drug treatment. Format: functional, organism-based. Set-up: dose 50 mg/kg. The method in brief: as §2
A short description of test [17]: Antitumor activity against mouse advanced Lewis lung carcinoma allografted in BDF1 mouse assessed as increase in host life span at 93 mg/kg, ip administered as single dose on 7th day post-tumor implantation. Format: functional. Conditions: route intraperitoneal. The gist of the method:
as §2

Test [18] concerns Mus musculus. Description: Antitumor activity against mouse advanced Lewis lung carcinoma allografted in BDF1 mouse assessed as complete regression of established tumor at 93 mg/kg, ip administered as single dose on 7th day post-tumor implantation. Set-up: dose 93 mg/kg. Format: functional, organism-based. The gist of the method:
as §2

Test [19] can be described thus: Antitumor activity against mouse advanced Lewis lung carcinoma allografted in BDF1 mouse assessed as increase in host life span at 62 mg/kg, ip administered as single dose on 7th day post-tumor implantation. Format: functional. The following applies: route intraperitoneal. The method in brief: as §2
Test [20] has as its system Mus musculus. Description: Antitumor activity against mouse advanced Lewis lung carcinoma allografted in BDF1 mouse assessed as complete regression of established tumor at 62 mg/kg, ip administered as single dose on 7th day post-tumor implantation. Set-up: dose 62 mg/kg. The format is functional, organism-based. The method in brief:
as §2

For test [21], the system named is Mus musculus. Kind of test: Antitumor activity against mouse advanced Lewis lung carcinoma allografted in BDF1 mouse assessed as disease cure at 62 mg/kg, ip administered as single dose on 7th day post-tumor implantation measured for 80 days post-drug treatment. Set-up: dose 62 mg/kg. The format is functional, organism-based. The gist of the method:
as §2

The subject of test [22] is Mus musculus. Description: Antitumor activity against mouse advanced Lewis lung carcinoma allografted in BDF1 mouse assessed as disease cure at 93 mg/kg, ip administered as single dose on 7th day post-tumor implantation measured for 80 days post-drug treatment. Set-up: dose 93 mg/kg. The format is functional, organism-based. The method in brief: as §2
Test [23] can be described thus: Antitumor activity against mouse advanced Lewis lung carcinoma allografted in BDF1 mouse assessed as increase in host life span at 52 mg/kg, ip administered as single dose on 7th day post-tumor implantation. Conditions: route intraperitoneal. Format: functional. The gist of the method:
as §2

The test system of test [24] is Mus musculus. Kind of test: Antitumor activity against mouse advanced Lewis lung carcinoma allografted in BDF1 mouse assessed as disease cure at 52 mg/kg, ip administered as single dose on 7th day post-tumor implantation measured for 80 days post-drug treatment. Format: functional, organism-based. Set-up: dose 52 mg/kg. The method in brief:
as §1

Test [25] can be described thus: Antitumor activity against mouse advanced Lewis lung carcinoma allografted in BDF1 mouse assessed as increase in host life span at 144 mg/kg, ip administered as single dose on 7th day post-tumor implantation. Format: functional. Conditions: route intraperitoneal. The method in brief:
as §2

The subject of test [26] is Mus musculus. Description: Antitumor activity against mouse early Lewis lung carcinoma allografted in ip dosed BDF1 mouse assessed as disease cure administered as single dose on 1 or 2 days post-tumor implantation measured for 80 days post-drug treatment. The format is functional. The gist of the method:
(§3)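 BDF1 mice implanted sc by trocar with ~40 mg Lewis lung fragments from sterile donor tumors. A single ip dose was given on day 1 or 2 after implant, in water or saline vehicle. Cures were scored in animals observed for at least 80 days after treatment. Drug-toxicity controls were matched non-tumor-bearing mice monitored for body weight and deaths.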

The nature of test [27]: Ratio of ED50 for antitumor activity against mouse L1210 cells allografted in ip dosed mouse to LD10 for mouse.
Test [28] has as its system Mus musculus. Description: Antitumor activity against mouse advanced Lewis lung carcinoma allografted in BDF1 mouse assessed as disease cure at 144 mg/kg, ip administered as single dose on 7th day post-tumor implantation measured for 80 days post-drug treatment. Format: functional, organism-based. Set-up: dose 144 mg/kg. The method in brief: as §1
Test [29] deals with Mus musculus. Kind of test: Antitumor activity against mouse early Lewis lung carcinoma allografted in ip dosed BDF1 mouse administered as single dose on 1 or 2 days post-tumor implantation measured for 80 days post-drug treatment. Format: functional, organism-based. The gist of the method: as §3

As for `O=NN(CCF)C(=O)NC1CC2CCC1C2` (stereo not drawn), the result in test [1] was inactive. Also, the inhibition result in [2] is “inactive”. For the same compound, the ILS at 9 mg/kg in test [3] stood at 40%.
As for `O=NN(CCF)C(=O)NC1CSCSC1`, the inhibition entry in test [4], in test [9] and in test [12] was “inactive” in each case. In addition, the outcome in test [5], in [10] and in [11] was inactive. Besides, the ILS at 27 mg/kg in [6] came to 40%. Further, in test [7], the ILS at 41 mg/kg turned out to be 21%. Moreover, the ILS in test [8] is over 25%.
On to `O=NN(CCCl)C(=O)NC1CCCCC1` [LOMUSTINE], for which the outcome in [13], in [11] and in test [16] was inactive. Besides, in test [14], the ILS at 50 mg/kg was found to be 15%. Further, the inhibition entry in test [9] is “Active”. In test [15], the ILS at 40 mg/kg was 31%.
`Cc1ccc(S(=O)(=O)NC(=O)N(CCCl)N=O)cc1`: the ILS at 93 mg/kg in test [17] came out at 28%. Besides, the inhibition result in [18], in test [9] and in [20] was “inactive” each time. Moreover, the ILS in test [8] was over 25%. Besides, the outcome in [11], in test [21] and in [22] was inactive. For the same compound, in test [19], the ILS at 62 mg/kg was 28%.
For the compound `CC1(C)CCC(NC(=O)N(CCF)N=O)CC1`, the inhibition entry in [9] is “Active”. Further, the ILS at 52 mg/kg in [23] is 100%. Besides, the outcome in test [11] and in test [24] was inactive.
As to `O=NN(CCCl)C(=O)NC1C2CC3CC(C2)CC1C3` (stereo not drawn), the inhibition result in test [9] is “Active”. Moreover, the ILS at 144 mg/kg in [25] stood at 19%. Besides, the outcome in test [26], in test [11], in [28] and in [29] was inactive. The Ratio in [27] is 0.6.
